In ChEMBL document CHEMBL1143811, “Bis-acridines as lead antiparasitic agents: structure-activity analysis of a discrete compound library in vitro” (Antimicrob Agents Chemother, 2007):
Values after ≈ are worked out from the molar mass of the structure shown. Active and inactive are the calls of the source. The calls are words filed in the database; no cut-off is given here.

Columns and labels:
Trichomonas vaginalis [1] = experiment: Antimicrobial activity against Trichomonas vaginalis G3 assessed as parasite death at 10 uM after 24 hrs; assay type: functional
In short: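 G3 strain grown in Diamond's medium at 37°C. Assay culture set up as 0.5 ml dense culture diluted into 5.0 ml complete medium. Compound at a final 10 µM for 24 h at 37°C. Motile cells counted by hemocytometer. Result is percent dead parasites relative to DMSO-treated cultures, from five separate experiments. Controls were untreated, DMSO and metronidazole.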

[2] = Cytotoxicity against BALB/c mouse peritoneal macrophages at 1 uM after 48 hrs hrs; assay type: cell-based; conditions: macrophage
Plasmodium falciparum [3] = experiment: Antimalarial activity against chloroquine-resistant Plasmodium falciparum FcB1R after 72 hrs; assay type: functional, organism-based
[4] = tested on: Trypanosoma brucei brucei; experiment: Antimicrobial activity against Trypanosoma brucei brucei clone 427-221a at 1.56 uM; assay type: functional
Schistosoma mansoni [5] = experiment: Antimicrobial activity against Schistosoma mansoni assessed as worm vitality at 6 uM after 4 hrs; assay type: functional, organism-based
In short: (§1)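 20-day-old worms were obtained by perfusion of BALB/c mice infected with 200 cercariae. About 20 worms/well were kept in Basch 169 with 10% bovine calf serum, preincubated 24 h at 37°C in 5% CO2, then exposed to 1, 3 or 6 µM. Vitality (feeding, flexing, gut peristalsis; death = nonmotile, shrunken, dark) was scored at 4 and 18 h in two experiments.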

Leishmania donovani = experiment: Antileishmanial activity against Leishmania donovani MHOM/SD/00/1S-2D promastigotes assessed as parasite death at 10 uM after 72 hrs; assay type: functional
In short: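 Promastigotes seeded at 1.5 x 10^5 cells/ml in medium 199 with 10% heat-inactivated FBS. Compound added at a final 10 µM, in triplicate, in sealed flasks at 27°C for up to 7 days. Aliquots taken daily and viability read by CellTiter-Glo luminescence. Result given as percent reduction in viability relative to DMSO-treated cultures. Controls were K11777 or amphotericin B at 10 µM.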

[6] = tested on: Trypanosoma brucei brucei; experiment: Antimicrobial activity against Trypanosoma brucei brucei clone 427-221a after 48 hrs; assay type: functional, organism-based
In short: (§2)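 Bloodstream-form T. b. brucei in Baltz medium (~10^4/ml) and HL-60 cells in RPMI 1640 (~10^5/ml), both with 16.7% FBS, were exposed 48 h at 37°C in 5% CO2 to compound up to 10 µM in 1% final DMSO. Live cells were hemocytometer-counted, by motility (trypanosomes) or trypan blue exclusion (HL-60). EC50 was taken by regression versus DMSO cultures from three experiments. MIC was the lowest fully lethal concentration, judged microscopically.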

Plasmodium falciparum [7] = experiment: Antimicrobial activity against chloroquine-sensitive Plasmodium falciparum 3D7 after 72 hrs; assay type: functional, organism-based; conditions: 3D7, 72 h
Leishmania major [8] = experiment: Antileishmanial activity against Leishmania major MHOM/IL/81/FE/BNI amastigotes after 48 hrs at 1 uM; assay type: functional, organism-based
In short: (§3)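 Peritoneal macrophages from BALB/c mice (6-8 wk) adhered 2 h at 37°C, infected 24 h with stationary-phase L. major promastigotes at 10:1 parasite:macrophage, washed, then exposed 48 h to compound at 0.0001 to 10 µM. Intracellular amastigotes stained with acridine orange/ethidium bromide and counted by fluorescence microscopy; percent amastigotes cleared versus DMSO-treated cultures; three repeats.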

Entamoeba histolytica = experiment: Antimicrobial activity against Entamoeba histolytica HM1 IMSS trophozoites after 48 hrs; assay type: functional, organism-based; conditions: 60 h, in the assay text read “60 hrs” for “48 hrs”
In short: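 Trophozoites were grown axenically in TYI-S-33 with 10% bovine adult serum and seeded at ~10^4 cells/well. Compound (range up to 10 µM) was added to 48-h log-phase cultures, then incubated 60 h at 37°C under anaerobic conditions. Viability was read by CellTiter-Glo luminescence. EC50 came from quadruplicate wells in two independent experiments.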

HL-60 = experiment: (§4) Cytotoxicity against human HL60 cells; assay type: cell-based; conditions: Homo sapiens, HL-60; in short: as §2
[9] = as §4; assay type: cell-based, HL-60; conditions: human, HL-60 cells; read-out: MIC; in short: as §2
[10] = Selectivity index, ratio of EC50 for HL60 cells to EC50 for Trypanosoma brucei brucei clone 427-221a; assay type: functional, HL-60; in short: as §2
[11] = Selectivity index, ratio of MIC for HL60 cells to MIC for Trypanosoma brucei brucei clone 427-221a; assay type: functional, HL-60; in short: as §2
Plasmodium falciparum [12] = experiment: Antimicrobial activity against chloroquine-resistant Plasmodium falciparum W2 after 72 hrs; assay type: functional, organism-based; conditions: W2, 72 h
[13] = Cytotoxicity against BALB/c mouse peritoneal macrophages at 10 uM after 48 hrs hrs; assay type: cell-based; conditions: macrophage
MRC5 = experiment: Toxicity against human MRC5 cells at 3.13 uM; assay type: cell-based; conditions: mrc5, 3.13 µM
Schistosoma mansoni [14] = experiment: Antimicrobial activity against Schistosoma mansoni assessed as worm vitality at 3 uM after 4 hrs; assay type: functional, organism-based; in short: as §1
Leishmania major [15] = experiment: Antileishmanial activity against Leishmania major MHOM/IL/81/FE/BNI amastigotes after 48 hrs; assay type: functional, organism-based; in short: as §3
J774 = experiment: Cytotoxicity against mouse J774 cells; assay type: cell-based
Trichomonas vaginalis [16] = experiment: Antimicrobial activity against Trichomonas vaginalis G3 assessed as parasite death at 1 uM after 24 hrs; assay type: functional

Compound	Activity (Trichomonas vaginalis [1])	Activity [2]	EC50 (Plasmodium falciparum [3])	Activity [4]	Activity (Schistosoma mansoni [5])	Activity (Leishmania donovani)	EC50 [6]	MIC [6]	EC50 (Plasmodium falciparum [7])	Activity (Leishmania major [8])	EC50 (Entamoeba histolytica)	EC50 (HL-60)	MCC [9]	Ratio EC50 [10]	Ratio [11]	EC50 (Plasmodium falciparum [12])	Activity [13]	Activity (MRC5)	Activity (Schistosoma mansoni [14])	also measured
COc1ccc2nc3cc(Cl)ccc3c(NCCCNCCCNc3c4ccc(Cl)cc4nc4ccc(OC)cc34)c2c1	23%	Toxic	55 nM	100%	Active	95%	1.1 nM	1 µM (≈ 0.615 µg/mL)	127 nM	inactive	5 µM	244 nM	10 µM	214	10	180 nM	Toxic	100%	Active	
COc1ccc2nc3cc(Cl)ccc3c(NCCCCNCCCNc3c4ccc(Cl)cc4nc4ccc(OC)cc34)c2c1	3%		61 nM	100%	Active	96%	0.7 nM	1 µM (≈ 0.629 µg/mL)	62 nM		5 µM	144 nM	10 µM	209	10	135 nM	Toxic	100%	Active	EC50 (Leishmania major [15]): 800 nM; Activity (J774): Toxic
COc1ccc2nc3cc(Cl)ccc3c(NCCNCCCNCCNc3c4ccc(Cl)cc4nc4ccc(OC)cc34)c2c1	75%	Toxic			Active	99%	1.3 nM	1 µM (≈ 0.644 µg/mL)	105 nM	inactive	5 µM	120 nM	1 µM	91	1	136 nM	Toxic		Active	
COc1ccc2nc3cc(Cl)ccc3c(NCCOCCOCCNc3c4ccc(Cl)cc4nc4ccc(OC)cc34)c2c1	75%	Toxic				96%	5.8 nM	1 µM (≈ 0.632 µg/mL)	61 nM	inactive	5 µM	3040 nM	10 µM	524	10	74 nM	Toxic			
COc1ccc2nc3cc(Cl)ccc3c(NCCCCN(CCCNc3c4ccc(Cl)cc4nc4ccc(OC)cc34)C(=O)[C@H](C)N)c2c1	80%	Toxic				93%	0.9 nM	1 µM (≈ 0.7 µg/mL)	310 nM	inactive	5 µM	225 nM	10 µM	242	10	303 nM	Toxic			
Cc1ncc([N+](=O)[O-])n1CCO [METRONIDAZOLE]											2 µM									Activity (Trichomonas vaginalis [16]): 100%
